High-throughput results (PubChem BioAssay)
The list is not random: actives were taken first. Their share in the collection is about 8.8%.
S1P3 ag: human S1P3 receptor agonists, primary screen, cell-based, primary and confirmation, NFAT-BLA reporter; Sphingosine 1-phosphate receptor 3 (Homo sapiens), Q99500; S1P3 NFAT-BLA reporter cells, agonism, FRET ratio; relative to 1 µM S1P, basal subtracted; activation, % at 4.5 µM; 60,000 tested, 0.1% active; AID 373, 2006;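 active = activation above the screen-wide mean plus 3 SD, cut at about 4.5% in these data, passing the limit was not always enough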
Target sequence (Q99500 whole entry, looked up): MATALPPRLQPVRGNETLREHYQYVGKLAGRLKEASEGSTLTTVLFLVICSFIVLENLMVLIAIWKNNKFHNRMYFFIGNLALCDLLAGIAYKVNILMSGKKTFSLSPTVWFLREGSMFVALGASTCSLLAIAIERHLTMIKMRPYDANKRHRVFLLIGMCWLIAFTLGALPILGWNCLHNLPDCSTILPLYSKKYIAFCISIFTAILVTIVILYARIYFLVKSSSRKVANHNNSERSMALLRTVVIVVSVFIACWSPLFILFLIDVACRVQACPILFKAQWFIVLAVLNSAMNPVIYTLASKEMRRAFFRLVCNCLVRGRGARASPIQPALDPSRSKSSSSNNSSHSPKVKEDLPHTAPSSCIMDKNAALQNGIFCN
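Benchmarks: high control 1 µM S1P / System: stable CHO line with human S1P3, Gα16, NFAT-BLA reporter / Dosing: single compound concentration, 4.5 µM final / Timing: 4 h compound at 37 °C, 2 h substrate at RT / Measured by: FRET β-lactamase substrate fluorescence, excitation 405 nm, 460/535 nm emission ratio, background-subtracted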
S1P1 ag pot: S1P1 agonists and agonism potentiators, primary screen, cell-based, primary and confirmation screens, CRE-bla reporter; Sphingosine 1-phosphate receptor 1 (Homo sapiens), P21453; S1P1 CRE-bla cells, forskolin, beta-lactamase FRET, potentiator mode; S1P1 agonist co-added at EC20, 2 nM; 100% = saturating reference agonist, 0% = basal; activation, % at 9.5 µM; 56,000 tested, 0.57% active; AID 449, 2006;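 active = activation above a cutoff set at the mean activation of all tested compounds plus 3 SD, cut at about 54% in these data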;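 note: forskolin at 4 µM as EC80 and the EC20 agonist is SEW2871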
M1 agonist: M1 muscarinic receptor agonists, primary screen, CHO-M1 cells, Fluo-4 calcium, agonist mode; Muscarinic acetylcholine receptor M1; Fluo-4 calcium fluorescence; active compounds read high; B-score at 10 µM; 64,000 tested, 3% active;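 active = fluorescence rise, raw or as B-score row- and column-corrected plate score, outside the 99.7% band of its plate's samples, either direction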
SF-1 act: activators of human SF-1, primary screen, cell-based, CHO-K1, Gal4-SF-1 LBD, luciferase luminescence | CHO-K1 Gal4-SF-1 LBD luciferase reporter; % increase over DMSO SF-1-specific signal | activation, % at 10 µM | 65,000 tested, 1.9% active | Steroidogenic factor 1 (Homo sapiens), Q13285;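 active = activation above the mean activation of all tested compounds plus 3 SD, cut at about 50% in these data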
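Assay system: CHO-K1 cells co-transfected with Gal4 DBD–human SF-1 LBD, 5xGal4 luciferase reporter; doses: 10 µM only; incubation: 20 h compound exposure at 37 °C after 1 h cell settling; signal: luciferase light emission; evaluation: percent activation versus DMSO; repeats: one test per compound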
M1 antagonist: antagonists of rat M1 muscarinic receptor | 64,000 tested, 3.4% active | B-score at 10 µM | CHO-M1 cells, Fluo-4 calcium, ACh EC80 antagonist mode; active compounds read low | AID 628, 2007 | Muscarinic acetylcholine receptor M1 (Rattus norvegicus), P08482;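 active = calcium fluorescence response, raw or row-and-column corrected B-score, differing from the plate sample mean either way at a set confidence level, mostly lower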
RORA act: activators of orphan receptor RORA, primary screen, cell-based, luminescence; 65,000 tested, 1.5% active; AID 560, 2006; activation, % at 10 µM; CHO-K1 Gal4-RORA LBD luciferase reporter; percent increase over mock-subtracted basal signal;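 active = activation above the mean of all tested compounds plus 3 SD, cut at about 49% in these data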
Numbers stand for hits; . = inactive; / = not tested or not shown.

SMILES | S1P3 ag | S1P1 ag pot | M1 agonist | SF-1 act | M1 antagonist | RORA act
CN(C)c1ccc(-c2nc3ccccc3n2C)cc1 | . | . | . | . | . | .
COc1ccccc1C1C=C(c2ccc(Cl)cc2)Nc2nc(N3C(=O)CCC3=O)nn21 (stereo not given) | . | . | . | . | . | .
COc1ccc2c(Cl)c(C(=O)NC3CCS(=O)(=O)C3)sc2c1 (stereo not given) | / | / | . | 50 | . | .
CCCCN1C(=O)/C(=C2\SC(N3CCCCC3)=NC2=O)c2ccccc21 | . | . | . | . | . | 60
CC(C)C(=O)Nc1ccc(NC(=O)c2cc3ccccc3o2)cc1 | . | / | . | . | . | 59.4
CCn1c(CNc2cccc(Cl)c2)nnc1SCC(=O)OC1CCCCC1 | . | . | . | . | . | .
O=C1CC(c2cc3c(cc2Br)OCO3)C2=C(CCCC2=O)N1 (stereo not given) | . | . | . | . | . | .
COC(=O)c1cccc(C(=O)Nc2ccc(C)cc2)n1 | . | . | . | 50 | . | .
CCOC(=O)N1CCN(S(=O)(=O)c2cc(OCC(N)=O)c(C)cc2Cl)CC1 | . | / | . | . | . | .
CCOc1ccc(/C=C\C(C)=N\O)cc1 | . | . | . | . | . | 72.3
COc1ccc(-c2coc3cc(O)ccc3c2=O)cc1OC | . | . | . | . | . | 78.2
N#CC(C(=O)NC1CC1)c1nc2ccccc2nc1N1CCCC1 (stereo not given) | . | . | . | . | . | .
Cc1ccc(NC(=O)c2cc(C)on2)cc1 | . | . | . | 60 | . | .
CCc1ccc(NC(=O)c2cc(C(C)C)on2)cc1 | . | . | . | . | . | 62
O=c1c(-c2ccc(F)cc2)coc2cc(O)ccc12 | . | . | . | 63.3 | . | 84.1
CCc1ccc2oc(-c3cc(N)cc(C)c3O)nc2c1 | . | 64.7 | . | . | . | .
CCc1ccc(-c2ccc(C(=O)O)cc2)nc1 | . | . | . | 85 | . | .
Cc1nc(-c2ccccc2)nc2[nH]c(=O)n(-c3ccccc3)c(=O)c12 | . | . | . | . | . | 60
COc1ccc2c(c1OC)C(=O)N(c1nccs1)C2 | . | . | . | 75.2 | . | .
N#CC1=C(N)N(c2ccccc2)C(c2ccccc2)C1(C#N)C#N (stereo not given) | . | . | . | . | . | .
O=C(NCCCN1CCCC1)c1ccc(CS(=O)(=O)c2ccc(Br)cc2)o1 | . | . | . | . | . | .
CCC(=O)Nc1cccc(NC(=O)c2cc3ccccc3o2)c1 | . | . | . | . | . | 58.1
O=C(CSc1ncn(-c2ccccc2)n1)c1cccs1 | . | / | . | . | . | 48.7
Cc1ccc(O)c(NC(=O)c2ccco2)c1 | . | / | . | . | . | .
O=C(CSc1ncn(-c2ccccc2)n1)Nc1ccc(Br)cn1 | / | / | . | . | . | .
SMILES | S1P3 ag | S1P1 ag pot | M1 agonist | SF-1 act | M1 antagonist | RORA act
N#CCCN1CCN(S(=O)(=O)c2ccc(S(=O)(=O)N3CCCCCC3)cc2)CC1 | . | . | . | . | . | .
Cc1nnc(SCC(=O)N2CCCCC2)s1 | . | . | . | . | . | .
O=C1CSC(=Nc2cc(Cl)ccc2Cl)N1 | . | . | . | . | . | .
Cc1ccc(C(=O)NCC(=O)OCC(=O)c2c(N)n(C)c(=O)n(C)c2=O)s1 | . | . | . | . | . | .
Cc1cc(=O)cc(C)n1-c1ccc2c(c1)nc(C)n2-c1ccccc1 | / | / | . | . | 2.2 | .
COc1ccc(C2C=C(c3ccc(Br)cc3)Nc3nc(N4C(=O)CCC4=O)nn32)cc1 (stereo not given) | . | . | 21.5 | . | . | .
CCN1CC2=C(OC(N)=C(C#N)C2c2cccs2)/C(=C/c2cccs2)C1 (stereo not given) | / | / | . | . | . | .
Cc1ccc(C)n1Cc1ccc(C(=O)O)cc1 | . | . | . | . | . | .
Cc1ccc(Nc2nc(=O)c3cccnc3s2)cc1 | . | . | . | 53.1 | . | 49.6
Cc1ccc(C(=O)C2=C(O)C(=O)N(c3ncccn3)C2c2cccc(Cl)c2)o1 (stereo not given) | . | . | . | . | . | .
